Hsp70 act – Hsp70 transcriptional activators, primary screen, cell-based, HeLa, Hsp70 promoter luciferase, luminescence, 10 µM; activation, % at 10 µM; 200,000 tested, 0.04% active; HeLa Hsp70 promoter luciferase reporter; scaled: vehicle 0, proteasome-inhibitor control 100%;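 active = activation above the mean across all tested compounds plus 3 SD, cutoff set per campaign, cut at about 5.5% in these data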;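 note: 100% = MG132 at 30 µM as the positive control and 0% = DMSO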
Mdm2 ligase inh – MDM2-luciferase reporter signal enhancers, primary screen, MDM2 E3 ligase inhibitor project, cell-based, luminescence, 1536-well; 210,000 tested, 0.11% active; E3 ubiquitin-protein ligase Mdm2 (Homo sapiens), Q00987; cell-based MDM2 ubiquitination luciferase reporter, 2 h; 0 = plate control, 100 = twice control, blank-subtracted; signal enhancement, % at 5 µM; AID 1230, 2008;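 active = signal enhancement of 30% or more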;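 note: luminescence tracks abundance of the self-degrading MDM2-luciferase fusion protein; higher signal means inhibition of MDM2 E3 ligase activity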
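System: stable MDM2–luciferase fusion reporter cells / Input: 2000 cells seeded into each well / Schedule: 4 h settle plus 2 h compound, 37 °C / Compound: single-point 5 µM / Buffer or medium: cells held in DMEM / Benchmarks: control and blank well means / Evaluation: percent signal gain over controls, blank-subtracted / Measured by: luciferase luminescence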
CHOP inhibitor – inhibitors of CHOP promoter induction, primary screen, cell-based, unfolded protein response, luciferase reporter; CHO-K1 CHOP-promoter luciferase, tunicamycin-induced, 15-18 h; inhibition, % at 10 µM; 220,000 tested, 3.8% active;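 active = compounds that reduced the stress-induced luciferase reporter signal by more than about 70% of percent inhibition, limit read from the data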;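 note: 0% = tunicamycin plus vehicle and 100% = wells without tunicamycin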
S1P3 antagonist – S1P3 receptor antagonists, primary screen, cell-based; Sphingosine 1-phosphate receptor 3 (Homo sapiens), Q99500; CHO S1P3 NFAT-BLA reporter, FRET fluorescence, antagonist mode; inhibition, % at 4.98 µM; 170,000 tested, 0.27% active; AID 485, 2006;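 active = inhibition above the plate cutoff, the mean inhibition of test wells on that plate plus 3 SD, cut at about 28% in these data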;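 note: cells challenged with S1P at its EC80 of 0.8 µM; blue over green emission ratio from cleaved BLA substrate after 4 h stimulation; 0% = S1P-stimulated wells and 100% = unstimulated DMSO-only wells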
Target sequence (Q99500 whole entry, looked up): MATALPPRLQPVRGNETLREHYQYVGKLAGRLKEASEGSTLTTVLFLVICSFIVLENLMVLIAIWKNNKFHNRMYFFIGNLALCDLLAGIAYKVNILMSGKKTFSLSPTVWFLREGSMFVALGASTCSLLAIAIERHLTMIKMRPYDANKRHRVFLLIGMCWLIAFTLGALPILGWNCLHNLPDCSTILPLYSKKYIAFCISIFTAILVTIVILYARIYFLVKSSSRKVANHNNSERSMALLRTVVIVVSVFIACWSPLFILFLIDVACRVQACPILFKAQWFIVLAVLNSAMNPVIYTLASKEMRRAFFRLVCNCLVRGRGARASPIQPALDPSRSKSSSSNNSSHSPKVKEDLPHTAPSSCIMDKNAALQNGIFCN
CHOP confirm – retest of CHOP induction inhibitors, confirmation, cell-based. shares compounds with CHOP inhibitor. CHO-CHOP promoter luciferase reporter, tunicamycin-induced, luminescence. inhibition, % at 10 µM. 2,100 tested, 45% active. AID 504437, 2011;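 active = mean of three repeat readings of reporter signal inhibition above a set limit, cut at about 70% in these data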;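 note: 0% = tunicamycin plus vehicle and 100% = wells lacking tunicamycin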
Active calls of the source: *; / = not tested or not shown. Sampled rows, rich in hits. Any-hit rate of the full collection: about 4%.

SMILES | Hsp70 act | Mdm2 ligase inh | CHOP inhibitor | S1P3 antagonist | CHOP confirm
COc1ccc(OC)c(/C=N/NC(=O)CSc2cc(C)nc3c(OC)cccc23)c1 | -0.1 | 2.2 | 105.3* | 17.9 | 34.9
O=C(c1ccc(COc2ccc(Cl)cc2)o1)N1N=C(C(F)F)CC1(O)C(F)F (configuration not stated) | -0.2 | 9.9 | 108.5* | -3.8 | 130.0*
Cc1ccc(-c2ccc(=O)n(CC(=O)N3CCN(c4cccc(C)c4)C(C)C3)n2)cc1 (configuration not stated) | -0.4 | -8.4 | 67.1 | 1.9 | /
CCOC(=O)c1cccc(NC(=O)CCc2nc(-c3ccccc3F)no2)c1 | -0.1 | -13.1 | 39.7 | -6.5 | /
CCc1c(C(=O)OCc2ccccc2)[nH]c(C)c1C | / | -8.1 | -22.4 | 5.2 | /
CC(=O)NS(=O)(=O)c1ccc2sc(C)nc2c1 | / | -9.5 | -5.2 | 5.7 | /
CCn1c(=O)c([N+](=O)[O-])c(NCCN(C)C)c2ccccc21 | 0.3 | -7.6 | -26.8 | -30.1 | /
Oc1ccc(Nc2nc3ccccc3nc2Nc2ccc(O)cc2)cc1 | 0.7 | 21.4 | 46.2 | / | /
COCCN=C1NC(=O)C(CC(=O)Nc2cccc(Cl)c2C)S1 (configuration not stated) | 0.0 | 3.7 | 32.1 | -1.4 | /
CCNC(=O)C1CC(=O)N(CCCc2ccccc2)C(=Nc2ccccc2)S1 (configuration not stated) | / | -5.8 | -0.7 | -0.1 | /
COc1cccc(NC(=O)Nc2cccnc2)c1 | -0.1 | -17.6 | -5.5 | -12.3 | /
CS(=O)(=O)N(CC(=O)N/N=C/c1cccc2c1OCCO2)c1ccccc1Br | -0.4 | -9.3 | 16.5 | / | /
O=C(CC1S/C(=N/N=C/c2cccs2)NC1=O)Nc1ccc(Cl)c(Cl)c1 (configuration not stated) | -0.2 | -17.8 | 104.0* | -5.7 | 56.7
CCSC1=NC2(CCCCC2)Nc2sc3c(c21)CCCC3 | -0.1 | -5.7 | 105.1* | / | 4.0
O=c1[nH]c2ccc(Cl)cc2c(-c2ccccc2)c1SC(=S)N1CCOCC1 | -0.1 | -9.0 | 98.9* | / | 35.8
O=c1[nH]c(=S)[nH]c(O)c1N=Nc1ccc(-c2ccccc2)cc1[N+](=O)[O-] | -0.1 | -6.8 | 102.3* | 7.9 | 42.2
CC(=O)Cc1cc(O)c2ccccc2c1OC(=O)c1ccccc1 | 0.0 | -15.0 | 13.2 | -13.4 | /
O=C(Cc1cccc(C(F)(F)F)c1)NCc1cccc(Cl)c1 | -0.6 | 8.0 | 24.5 | -7.6 | /
Cc1ccc(Nc2nc(N)c([N+](=O)[O-])c(N3CCCC(C)C3)n2)cc1C (configuration not stated) | -0.2 | -10.0 | 101.4* | 0.2 | 64.0
CCOc1cc(S(=O)(=O)Nc2ccccc2CC)ccc1Cl | -0.1 | -15.9 | 102.2* | / | 76.6*
NCCCNC(=O)c1cc2ccccc2[nH]1 | -0.2 | -2.4 | 107.1* | -35.1 | 10.9
CCOc1cc(C=C(C(=O)OC)C(=O)OC)ccc1OCc1ccc([N+](=O)[O-])cc1 | 0.8 | -8.5 | 98.6* | / | -40.3
CC(C)(C)C(=O)Nc1c(Cl)cccc1OC(F)(F)F | / | -14.8 | 22.3 | -0.5 | /
O=C1CC(c2ccccc2Br)c2cc3c(cc2N1)CCC3 (configuration not stated) | 0.3 | -10.2 | 101.3* | 14.8 | 41.2
O=S(=O)(c1cc(Cl)ccc1Cl)N1CCCCC1 | -0.3 | -6.0 | 56.2 | -25.0 | /
SMILES | Hsp70 act | Mdm2 ligase inh | CHOP inhibitor | S1P3 antagonist | CHOP confirm
CC(C)CCn1c(SCc2ccc(Cl)cc2)nc2c1c(=O)[nH]c(=O)n2C | 0.2 | -1.0 | 96.5* | 8.4 | 93.2*
C/C(Cc1nnn(-c2cc(C)on2)n1)=N\O | / | -8.2 | -0.3 | -4.6 | /
NNC(=O)c1ncoc1-c1ccc(Cl)cc1 | / | -6.3 | 17.6 | -1.2 | /
Cc1cc(=O)[nH]c(N=N/C(=N/Nc2ccccc2C)c2ccccc2)n1 | -0.1 | 2.7 | 102.9* | / | 43.1
Cc1cc(C(C)(C)C)oc1C(=O)N1CCN(C(=O)c2oc(C(C)(C)C)cc2C)CC1 | 0.5 | -4.8 | 104.8* | 7.7 | 115.0*
Cc1ccc(-c2cc(NC(=O)CCl)n(-c3ccccc3)n2)cc1 | 0.3 | -10.3 | / | / | -150.0
COc1cc(/C=N/NC(=O)Cn2cnc3ccccc3c2=O)ccc1O | / | / | 3.6 | -15.8 | /
CCOC(=O)c1c(/N=C/N(C)C)sc(/C=N/Nc2ccccc2)c1-c1ccc(Cl)cc1 | -0.1 | 1.8 | -10.8 | -10.7 | /
Cc1cccc(NC(=O)/C(=C\c2ccc([N+](=O)[O-])o2)NC(=O)c2ccc(Cl)cc2)c1 | -0.1 | -2.9 | 101.1* | -18.0 | 9.5
COc1ccccc1C(c1nnnn1CCc1ccccc1)N1CCCCCC1 (configuration not stated) | 0.1 | 7.9 | 38.0 | / | /
Cc1ccc(-c2nnc(SCC(=O)Nc3nc4c(s3)CCCC4)n2C)cc1 | 0.5 | -9.9 | 42.1 | -9.2 | /
CN(C)c1ccc(C(CNS(=O)(=O)c2ccc(F)c(F)c2)c2c[nH]c3ccccc23)cc1 (configuration not stated) | 0.2 | 0.1 | 109.6* | -12.9 | 115.6*
O=C(N/N=C/c1ccc(Br)s1)Nc1ccccc1 | -0.1 | -2.6 | 97.4* | 0.7 | 59.2
O=[N+]([O-])c1cccc(-c2noc(COc3ccccc3)n2)c1 | -0.1 | -3.4 | 21.0 | 5.2 | /
O=Cc1ccc(Sc2nnc(-c3ccccc3)o2)c([N+](=O)[O-])c1 | -0.2 | -17.3 | 96.7* | / | -27.5
CSc1cc(-c2ccc(Cl)cc2)n(Cc2ccccc2)c(=O)c1C#N | 0.0 | -5.6 | 100.9* | / | 29.0
NC(=O)c1ccsc1NC(=O)COC(=O)CCOc1ccccc1 | / | -12.6 | 16.8 | -13.9 | /
COc1ccc(Cn2c(C)nnc2-c2cnn(C)c2N)cc1 | -0.1 | 0.7 | 18.1 | -12.9 | /
CC(C)CC(=O)Nc1ccc(C(=O)CN2CCC(C)CC2)cc1 | -0.4 | -17.8 | 28.8 | -16.8 | /
Cc1csc(SCC(=O)Nc2nc3ccccc3s2)n1 | 0.2 | -9.5 | 36.4 | -8.2 | /
O=C(O)CSCC(=O)Nc1ccc(C2CCCCC2)cc1 | -0.7 | -13.9 | 98.9* | / | 107.5*
CCOc1ccc(-c2nc(N)ncc2Oc2ccc(OC)cc2)c(O)c1 | / | -16.0 | -3.5 | 2.9 | /
Oc1ccccc1-n1c(-c2ccccc2)ccc1-c1ccccc1 | / | / | 104.5* | 17.3 | 118.6*
O=[N+]([O-])c1ccc(OCCO)nc1 | / | -3.8 | 0.4 | 4.5 | /
COc1cc(NS(=O)(=O)c2ccc(Br)cc2)c(OC)cc1NC(=O)c1ccco1 | 0.0 | -10.3 | 57.3 | 4.1 | /
SMILES | Hsp70 act | Mdm2 ligase inh | CHOP inhibitor | S1P3 antagonist | CHOP confirm
CCOC(=O)c1cnc(-n2nc(C)cc2C)nc1Nc1ccc(O)cc1 | / | -18.8 | 103.9* | -7.1 | 110.4*
Cc1c(C(=O)Nc2ccc3oc(-c4cccnc4)nc3c2)oc2ccccc12 | -0.4 | -7.0 | 99.8* | 8.5 | -5.1
Cc1ccc(C(=O)Nc2nc(-c3cccnc3)cs2)o1 | -0.3 | -0.4 | 35.6 | / | /
Cc1nnc(N2C(=O)c3oc4ccccc4c(=O)c3C2c2ccco2)s1 (configuration not stated) | 0.2 | -6.3 | 9.3 | -35.8 | /
COc1cc2[nH]c(=O)n(CCC(=O)N3CCN(c4cc(Cl)ccc4C)CC3)c(=O)c2cc1OC | -0.3 | -18.6 | 103.6* | / | 55.5
O=S(=O)(NCC(Nc1ccc(Cl)cc1)c1ccccc1)c1ccc(Cl)cc1 (configuration not stated) | -0.2 | -18.7 | 107.9* | -8.2 | 112.1*

High-throughput results: PubChem, several laboratories
